Experiments:
Assay type in all cases: functional
MCF7 = assay: Growth inhibition of human MCF7 cells at 10 uM after 48 hrs by sulforhodamine B assay; conditions: MCF7, 48 h, read-out: GI
Procedure, shortened: (§1)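 Run at NCI on the 60-line panel. Cells grown in RPMI 1640 with 5% FBS and 2 mM L-glutamine, plated at 5000–40,000 cells/well by doubling time, and held 24 h at 37 °C before dosing. Drug (DMSO stock) given at a single final 10 µM in triplicate wells for 48 h. Adherent cells fixed with cold TCA (10% final), suspension cells with 16% TCA. SRB stain read at 515 nm. Percent growth from Tz, C and Ti.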

NCI-H322M = assay: Growth inhibition of human NCI-H322M cells at 10 uM after 48 hrs by sulforhodamine B assay; conditions: read-out: GI; procedure, shortened: as §1
[1] = Growth inhibition of human SNB19 cells at 10 uM after 48 hrs by sulforhodamine B assay; conditions: SNB-19, 48 h, read-out: GI; procedure, shortened: as §1
NCI-H522 = assay: Growth inhibition of human NCI-H522 cells at 10 uM after 48 hrs by sulforhodamine B assay; conditions: NCI-H522, 48 h, read-out: GI; procedure, shortened: as §1
NCI-H226 = assay: Growth inhibition of human NCI-H226 cells at 10 uM after 48 hrs by sulforhodamine B assay; conditions: NCI-H226, 48 h, read-out: GI; procedure, shortened: as §1
[2] = Growth inhibition of human BT549 cells at 10 uM after 48 hrs by sulforhodamine B assay; conditions: BT-549, 48 h, read-out: GI; procedure, shortened: as §1
[3] = Growth inhibition of human SNB75 cells at 10 uM after 48 hrs by sulforhodamine B assay; conditions: SNB-75, 48 h, read-out: GI; procedure, shortened: as §1
[4] = Growth inhibition of human SF295 cells at 10 uM after 48 hrs by sulforhodamine B assay; conditions: SF-295, 48 h, read-out: GI; procedure, shortened: as §1
NCI-H460 = assay: Growth inhibition of human NCI-H460 cells at 10 uM after 48 hrs by sulforhodamine B assay; conditions: NCI-H460, 48 h, read-out: GI; procedure, shortened: as §1
[5] = Growth inhibition of human HCT15 cells at 10 uM after 48 hrs by sulforhodamine B assay; conditions: HCT-15, 48 h, read-out: GI; procedure, shortened: as §1
MDA-MB-468 = assay: Growth inhibition of human MDA-MB-468 cells at 10 uM after 48 hrs by sulforhodamine B assay; conditions: MDA-MB-468, 48 h, read-out: GI; procedure, shortened: as §1
[6] = Growth inhibition of human SF268 cells at 10 uM after 48 hrs by sulforhodamine B assay; conditions: SF-268, 48 h, read-out: GI; procedure, shortened: as §1
[7] = Growth inhibition of human NCI-ADR-RES cells at 10 uM after 48 hrs by sulforhodamine B assay; conditions: read-out: GI; procedure, shortened: as §1
K562 = assay: Growth inhibition of human K562 cells at 10 uM after 48 hrs by sulforhodamine B assay; conditions: K562, 48 h, read-out: GI; procedure, shortened: as §1
[8] = Growth inhibition of human LOXIMVI cells at 10 uM after 48 hrs by sulforhodamine B assay; conditions: LOX IMVI, read-out: GI; procedure, shortened: as §1
T47D = assay: Growth inhibition of human T47D cells at 10 uM after 48 hrs by sulforhodamine B assay; conditions: read-out: GI
Procedure, shortened: (§2)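 NCI-60 panel, adherent cells grown in RPMI 1640 with 5% FBS and 2 mM L-glutamine, plated at 5000–40,000 cells/well and preincubated 24 h at 37 °C, 5% CO2. 10 µM final compound from DMSO stock, triplicate wells, 48 h. Fixed with cold TCA (10% final, 60 min, 4 °C) and stained with 0.4% SRB. Absorbance read at 515 nm; growth calculated against time-zero and control wells.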

[9] = Growth inhibition of human OVCAR4 cells at 10 uM after 48 hrs by sulforhodamine B assay; conditions: OVCAR-4, 48 h, read-out: GI; procedure, shortened: as §1
786-0 = assay: Growth inhibition of human 786-0 cells at 10 uM after 48 hrs by sulforhodamine B assay; conditions: 786-0, 48 h, read-out: GI; procedure, shortened: as §1
NCI-H23 = assay: Growth inhibition of human NCI-H23 cells at 10 uM after 48 hrs by sulforhodamine B assay; conditions: NCI-H23, 48 h, read-out: GI; procedure, shortened: as §1
[10] = Growth inhibition of human UO31 cells at 10 uM after 48 hrs by sulforhodamine B assay; conditions: UO-31, 48 h, read-out: GI; procedure, shortened: as §2
SK-MEL-5 = assay: Growth inhibition of human SK-MEL-5 cells at 10 uM after 48 hrs by sulforhodamine B assay; conditions: SK-MEL-5, 48 h, read-out: GI; procedure, shortened: as §1
[11] = Growth inhibition of human OVCAR3 cells at 10 uM after 48 hrs by sulforhodamine B assay; conditions: OVCAR-3, 48 h, read-out: GI; procedure, shortened: as §1
MDA-MB-231 = assay: Growth inhibition of human MDA-MB-231 cells at 10 uM after 48 hrs by sulforhodamine B assay; conditions: MDA-MB-231, 48 h, read-out: GI; procedure, shortened: as §1
[12] = Growth inhibition of human DU145 cells at 10 uM after 48 hrs by sulforhodamine B assay; conditions: DU-145, 48 h, read-out: GI; procedure, shortened: as §1
ACHN = assay: Growth inhibition of human ACHN cells at 10 uM after 48 hrs by sulforhodamine B assay; conditions: read-out: GI; procedure, shortened: as §1
Malme-3M = assay: Growth inhibition of human MALME-3M cells at 10 uM after 48 hrs by sulforhodamine B assay; conditions: read-out: GI; procedure, shortened: as §1
[13] = Growth inhibition of human HOP92 cells at 10 uM after 48 hrs by sulforhodamine B assay; conditions: HOP-92, 48 h, read-out: GI; procedure, shortened: as §1
KM12 = assay: Growth inhibition of human KM12 cells at 10 uM after 48 hrs by sulforhodamine B assay; conditions: KM12, 48 h, read-out: GI; procedure, shortened: as §1
[14] = Growth inhibition of human OVCAR8 cells at 10 uM after 48 hrs by sulforhodamine B assay; conditions: OVCAR-8, 48 h, read-out: GI; procedure, shortened: as §1
[15] = Growth inhibition of human RPMI8226 cells at 10 uM after 48 hrs by sulforhodamine B assay; conditions: RPMI-8226, 48 h, read-out: GI; procedure, shortened: as §1
A498 = assay: Growth inhibition of human A498 cells at 10 uM after 48 hrs by sulforhodamine B assay; conditions: A498, 48 h, read-out: GI; procedure, shortened: as §1
HT-29 = assay: Growth inhibition of human HT-29 cells at 10 uM after 48 hrs by sulforhodamine B assay; conditions: HT-29, 48 h, read-out: GI; procedure, shortened: as §1
U-251 = assay: Growth inhibition of human U251 cells at 10 uM after 48 hrs by sulforhodamine B assay; conditions: U-251, 48 h, read-out: GI; procedure, shortened: as §2
[16] = Growth inhibition of human COLO205 cells at 10 uM after 48 hrs by sulforhodamine B assay; conditions: COLO 205, 48 h, read-out: GI; procedure, shortened: as §1
[17] = Growth inhibition of human IGROV1 cells at 10 uM after 48 hrs by sulforhodamine B assay; conditions: IGROV-1, 48 h, read-out: GI; procedure, shortened: as §1
[18] = Growth inhibition of human OVCAR5 cells at 10 uM after 48 hrs by sulforhodamine B assay; conditions: OVCAR-5, 48 h, read-out: GI; procedure, shortened: as §1

SMILES | inhibition of growth at 10 µM (MCF7) [%] | inhibition of growth at 10 µM (NCI-H322M) [%] | inhibition of growth at 10 µM [1] [%] | inhibition of growth at 10 µM (NCI-H522) [%] | inhibition of growth at 10 µM (NCI-H226) [%] | inhibition of growth at 10 µM [2] [%] | inhibition of growth at 10 µM [3] [%] | inhibition of growth at 10 µM [4] [%] | inhibition of growth at 10 µM (NCI-H460) [%] | inhibition of growth at 10 µM [5] [%] | inhibition of growth at 10 µM (MDA-MB-468) [%] | inhibition of growth at 10 µM [6] [%] | inhibition of growth at 10 µM [7] [%] | inhibition of growth at 10 µM (K562) [%] | inhibition of growth at 10 µM [8] [%] | inhibition of growth at 10 µM (T47D) [%] | inhibition of growth at 10 µM [9] [%] | inhibition of growth at 10 µM (786-0) [%] | inhibition of growth at 10 µM (NCI-H23) [%] | inhibition of growth at 10 µM [10] [%] | other results
COc1ccc(Cc2nnc(Nc3ccc(NC(=O)Nc4ccccc4)cc3)c3ccccc23)cc1 | < 30 | < 30 | < 30 | 48 | < 30 | < 30 | < 30 | < 30 | < 30 | < 30 | < 30 | < 30 | < 30 | < 30 | < 30 | 41 | < 30 | 36 | < 30 | < 30 | inhibition of growth at 10 µM (SK-MEL-5): < 30%; inhibition of growth at 10 µM [11]: < 30%; inhibition of growth at 10 µM (MDA-MB-231): 31%; inhibition of growth at 10 µM [12]: < 30%; inhibition of growth at 10 µM (ACHN): < 30%; inhibition of growth at 10 µM (Malme-3M): < 30%; inhibition of growth at 10 µM [13]: < 30%; inhibition of growth at 10 µM (KM12): < 30%; inhibition of growth at 10 µM [14]: < 30%; inhibition of growth at 10 µM [15]: 46%; inhibition of growth at 10 µM (A498): < 30%; inhibition of growth at 10 µM (HT-29): < 30%; inhibition of growth at 10 µM (U-251): 32%; inhibition of growth at 10 µM [16]: < 30%; inhibition of growth at 10 µM [17]: < 30%; inhibition of growth at 10 µM [18]: < 30%
COc1ccc(Cc2nnc(Nc3ccc(NC(=O)Nc4cccc(C(F)(F)F)c4)cc3)c3ccccc23)cc1 | < 30 | < 30 | 30 | 56 | < 30 | < 30 | 31 | < 30 | < 30 | < 30 | < 30 | < 30 | < 30 | < 30 | < 30 | < 30 | < 30 | 41 | < 30 | < 30 | inhibition of growth at 10 µM (SK-MEL-5): < 30%; inhibition of growth at 10 µM [11]: < 30%; inhibition of growth at 10 µM (MDA-MB-231): < 30%; inhibition of growth at 10 µM [12]: < 30%; inhibition of growth at 10 µM (ACHN): 41%; inhibition of growth at 10 µM (Malme-3M): < 30%; inhibition of growth at 10 µM [13]: < 30%; inhibition of growth at 10 µM (KM12): 36%; inhibition of growth at 10 µM [14]: < 30%; inhibition of growth at 10 µM [15]: 42%; inhibition of growth at 10 µM (A498): < 30%; inhibition of growth at 10 µM (HT-29): < 30%; inhibition of growth at 10 µM (U-251): 30%; inhibition of growth at 10 µM [16]: < 30%; inhibition of growth at 10 µM [17]: < 30%; inhibition of growth at 10 µM [18]: < 30%
COc1ccc(Cc2nnc(Nc3ccc(NC(=O)Nc4ccc(C#N)cc4)cc3)c3ccccc23)cc1 | 45 | < 30 | 43 | 54 | < 30 | 51 | 57 | 86 | 40 | 36 | < 30 | < 30 | < 30 | 50 | 46 | 48 | < 30 | 83 | < 30 | 44 | inhibition of growth at 10 µM (SK-MEL-5): < 33%; inhibition of growth at 10 µM [11]: < 30%; inhibition of growth at 10 µM (MDA-MB-231): 63%; inhibition of growth at 10 µM [12]: < 30%; inhibition of growth at 10 µM (ACHN): 48%; inhibition of growth at 10 µM (Malme-3M): 42%; inhibition of growth at 10 µM [13]: < 30%; inhibition of growth at 10 µM (KM12): 37%; inhibition of growth at 10 µM [14]: < 30%; inhibition of growth at 10 µM [15]: 95%; inhibition of growth at 10 µM (A498): 54%; inhibition of growth at 10 µM (HT-29): 45%; inhibition of growth at 10 µM (U-251): 63%; inhibition of growth at 10 µM [16]: < 30%; inhibition of growth at 10 µM [17]: 46%; inhibition of growth at 10 µM [18]: < 30%
